Test results taken from ChEMBL document CHEMBL5614377, “Structure-based mapping of the histone-binding pocket of KDM4D using functionalized tetrazole and pyridine core compounds” (Eur J Med Chem, 2024).

Legend:
[1] = molecular target: T1, Lysine-specific demethylase 4D (Homo sapiens) (UniProt Q6B0I6); test: Binding affinity to N-terminal His-6-tagged human KDM4D catalytic domain (1 to 342 residues) assessed as change in enthalpy by isothermal titration calorimetry analysis
T1 sequence (whole entry): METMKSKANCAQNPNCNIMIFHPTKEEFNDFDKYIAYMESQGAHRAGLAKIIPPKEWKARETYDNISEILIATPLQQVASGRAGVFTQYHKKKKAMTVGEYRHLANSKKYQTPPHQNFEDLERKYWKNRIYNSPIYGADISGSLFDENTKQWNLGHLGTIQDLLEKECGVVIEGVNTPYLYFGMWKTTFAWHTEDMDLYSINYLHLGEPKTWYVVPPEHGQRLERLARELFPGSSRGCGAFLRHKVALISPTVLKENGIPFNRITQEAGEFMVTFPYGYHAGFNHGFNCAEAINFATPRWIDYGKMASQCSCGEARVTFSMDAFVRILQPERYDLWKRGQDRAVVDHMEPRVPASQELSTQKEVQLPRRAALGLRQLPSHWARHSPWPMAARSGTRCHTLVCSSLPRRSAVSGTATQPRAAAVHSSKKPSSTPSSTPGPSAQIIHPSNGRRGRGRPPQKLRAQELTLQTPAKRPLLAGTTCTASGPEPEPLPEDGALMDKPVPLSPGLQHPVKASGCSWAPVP
Summary of the method: (§1)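 Human KDM4D catalytic domain (residues 1–342) expressed with N-terminal His6-tag, purified by metal affinity chromatography; tag removed by TEV protease for affinity tests, then size-exclusion. Protein concentration measured by A280. ITC at 20 °C in 10 mM HEPES pH 7.5, 0.5 M NaCl, 5% glycerol, 1 mM TCEP. Ligands diluted from DMSO stocks to 0.4–1% final DMSO, with protein DMSO-matched. Ligand titrated into protein in the cell in 13 or 19 injections of 2–3 μL, 180 s spacing, 5 s filter. Two or three runs per ligand. Thermodynamic parameters obtained by baseline adjustment, peak integration, heat normalization per mole of ligand, and fitting.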

[2] = molecular target: T2, Lysine-specific demethylase 4D (Homo sapiens, UniProt Q6B0I6); test: Binding affinity to N-terminal His-6-tagged human KDM4D catalytic domain (1 to 342 residues) assessed as dissociation constant by isothermal titration calorimetry analysis; summary of the method: as §1
T2 sequence (Q6B0I6 whole entry): T1 sequence (whole entry)

[3] = molecular target: T1, Lysine-specific demethylase 4D (Homo sapiens); test: Binding affinity to N-terminal His-6-tagged human KDM4D catalytic domain (1 to 342 residues) assessed as change in entropy by isothermal titration calorimetry analysis; summary of the method: as §1
[4] = molecular target: T1, Lysine-specific demethylase 4D (Homo sapiens); test: Binding affinity to N-terminal His-6-tagged human KDM4D catalytic domain (1 to 342 residues) assessed as change in gibbs free energy by isothermal titration calorimetry analysis; summary of the method: as §1

deltaH [1] | Kd [2] | -TdeltaS [3] | deltaG [4] | SMILES
8.5 kcal/mol | 509 µM | -12.9 kcal/mol | -4.42 kcal/mol | NNC(=O)[C@H](NC(=O)CCCCc1ccccc1)c1nnn[nH]1
-1.65 kcal/mol | 55.9 µM | -4.05 kcal/mol | -5.7 kcal/mol | O=C(O)c1ccnc(NCCCO)c1
5.3 kcal/mol | 0.55 µM | -13.7 kcal/mol | -8.4 kcal/mol | O=C(NO)c1cc(-c2nnn[nH]2)ccn1
-4.6 kcal/mol | 35.5 µM | -1.35 kcal/mol | -5.97 kcal/mol | CS(=O)(=O)NCCNc1cc(C(=O)O)ccn1
